A selection: hits, their analogues and other compounds. The true share with any hit is near 2.2%.
Hck Nef HTS: inhibitors of Nef-activated human Hck kinase, primary screen, biochemical, Z-Lyte FRET, 384-well, Hck-YEEI; 220,000 compounds, 0.68% hits; inhibition, % at 20 µM; Tyrosine-protein kinase HCK (Homo sapiens), P08631; Recombinant Hck-YEEI plus Nef, Z-Lyte FRET kinase assay;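 active = Hck-Nef kinase inhibition above about 50%, limit read from the data; inactive = inhibition below that limit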;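 also: 0% = DMSO with Hck plus Nef and 100% = Hck alone without Nef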
RanGTP-Imp inh: inhibitors of RanGTP-importin-beta interaction, primary screen, biochemical, FRET, CFP-Ran, YFP-importin-beta, homogeneous; cell-free CFP-Ran/YFP-importin-beta FRET ratio; inhibition, % (concentration not given with the values); 300,000 compounds, 1.1% hits; AID 2216, 2009;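 active = more than half of the replicate wells show a fall in the fluorescence ratio signal beyond about 16%, limit read from the data, passing the limit was not always enough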;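 also: 0% = DMSO wells and 100% = Ran loaded with GDP instead of GTP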
Runt-CBFb FRET: inhibitors of RUNX1 Runt–CBFb binding, primary screen, biochemical, FRET, Cerulean-Runt, Venus-CBFb, uHTS | 220,000 compounds, 0.46% hits | Cerulean-Runt/Venus-CBFb FRET ratio 530/480, 1 h | inhibition, % at 20 µM;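 active = inhibition over about 50% at 20 µM in the single-dose screen, limit read from the data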;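 also: 0% = DMSO wells and 100% = excess unlabeled CBFb competitor control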
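Doses: 20 µM compound in 1% DMSO | Material: Cerulean-labeled Runt domain protein | Amount: Each fluorescent fusion protein 100 nM | Schedule: Two 1 h room-temperature incubations shielded from light | Measured by: FRET fluorescence | Evaluation: Loss of energy transfer signal | Controls: Unlabeled CBFb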
PERK inhibitor: block of dimerizer-induced PERK translation repression, primary screen, PERK inhibitor project, CHO PERK-DD cells, SEAP luminescence, HTS | Eukaryotic translation initiation factor 2-alpha kinase 3 (Homo sapiens), Q9NZJ5 | CHO PERK-DD fusion, SEAP luminescence translation reporter | inhibition, % at 5.6 µM | 220,000 compounds, 0.17% hits | AID 1416, 2008;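 active = inhibition above the mean inhibition of all tested compounds plus 3 SD, set separately per screening campaign, cut at about 2.9% in these data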;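 also: PERK kinase domain activated by AP20187 dimerizer at 100 nM; 0% = DMSO with dimerizer and 100% = rapamycin at 8.4 µM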
Runt-SMMHC FRET: inhibitors of RUNX1 Runt–CBFb-SMMHC binding, primary screen, biochemical, FRET, Cerulean-Runt, Venus-CBFb-SMMHC, uHTS | AID 1434, 2008 | Cerulean-Runt/Venus-CBFb-SMMHC FRET ratio 530/480, 1 h | 220,000 compounds, 0.74% hits | inhibition, % at 20 µM | Runt-related transcription factor 1 (Homo sapiens) + Core-binding factor subunit beta …;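 active = mean inhibition across duplicate retests at 20 µM reaching about 50%, limit read from the data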;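 also: 0% = DMSO wells and 100% = wells with excess untagged CBFb-SMMHC; inhibitors lower the FRET ratio by blocking Runt binding to CBFb-SMMHC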
eIF4E-4G inh: eIF4E–eIF4G protein interaction inhibitors, primary screen, biochemical, uHTS, TR-FRET, eIF4GI fragment. inhibition, % at 21.7 µM. TR-FRET eIF4E-eIF4GI(517-606) binding, 2 h. AID 782, 2007. 220,000 compounds, 0.37% hits. Eukaryotic translation initiation factor 4E (Mus musculus) + Eukaryotic translation …;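 active = inhibition above about 30%, limit read from the data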;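 also: 0% = full FRET control wells and 100% = background wells lacking eIF4GI fragment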
YIC counter: YIC intramolecular FRET probe signal interference, dose response, counter-screen for RanGTP-importin-beta inhibitor project, biochemical, fluorescence FRET; IC50, µM; AID 435026, 2010; 1,000 compounds, 40% hits; Purified YIC probe, intramolecular FRET ratio YFP/CFP; shares compounds with RanGTP-Imp inh;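 active = fitted half-maximal inhibitory concentration no more than tenfold above the top dose tested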
Numbers without * were called inactive.

For Cn1c(N)c(C(=O)COC(=O)C2(c3ccc(F)cc3)CCCC2)c(=O)n(C)c1=O the results were Hck Nef HTS -6.1, RanGTP-Imp inh 21.8*, Runt-CBFb FRET -4.4, PERK inhibitor -0.3, Runt-SMMHC FRET -1.2, eIF4E-4G inh 1.1 and YIC counter >50.
For COc1ccc(S(=O)(=O)N(C(=O)c2ccco2)c2cc3sc(=O)oc3c3ccccc23)cc1 the results were Hck Nef HTS 3.3, RanGTP-Imp inh 3.9, Runt-CBFb FRET 8.9, PERK inhibitor 1.3, Runt-SMMHC FRET 43.4 and eIF4E-4G inh 14.0.
`COc1ccc(N(C(C)=O)S(=O)(=O)c2cc(OC)ccc2OC)cc1` gave Hck Nef HTS 2.6, RanGTP-Imp inh 6.4, Runt-CBFb FRET 27.0, PERK inhibitor 0.0, Runt-SMMHC FRET 4.4 and eIF4E-4G inh 3.9.
O=C(NNc1c2ccccc2nc2ccccc12)c1ccc(Cl)cc1 was read as RanGTP-Imp inh 20.2* and YIC counter >50.
For O=c1cn[nH]c2ccccc12 the results were Hck Nef HTS 6.7, RanGTP-Imp inh 20.7*, Runt-CBFb FRET 2.0, PERK inhibitor 2.4, Runt-SMMHC FRET -9.5, eIF4E-4G inh 2.0 and YIC counter >50.
CC(=O)Oc1cccc(N2C(=O)c3ccc(C(=O)O)cc3C2=O)c1 was read as Hck Nef HTS 0.4, RanGTP-Imp inh -0.8, Runt-CBFb FRET -1.8, PERK inhibitor 0.3, Runt-SMMHC FRET 1.0 and eIF4E-4G inh 3.0.
Cc1ccc(NC(=O)CN2C(=O)CN(C)C2=O)cc1S(=O)(=O)N1CCCCC1 was read as Hck Nef HTS 1.8, RanGTP-Imp inh 2.0, Runt-CBFb FRET -1.4, PERK inhibitor 1.1, Runt-SMMHC FRET 3.6 and eIF4E-4G inh 1.8.
COc1ccc(C2NCCc3c2[nH]c2ccccc32)cc1COc1ccc(F)cc1 (stereo not drawn) was read as Hck Nef HTS 0.1, RanGTP-Imp inh 22.2*, Runt-CBFb FRET -2.5, PERK inhibitor -1.0, Runt-SMMHC FRET -5.0, eIF4E-4G inh 5.9 and YIC counter >50.
Cn1c(CCNC(=O)c2ccco2)nc2cc(NS(=O)(=O)c3ccccc3)ccc21 was read as Hck Nef HTS 1.9, RanGTP-Imp inh 0.0, Runt-CBFb FRET -0.1, PERK inhibitor 0.8, Runt-SMMHC FRET 0.3 and eIF4E-4G inh -1.7.
Screening Nc1ccccc1C(=O)NNc1c2ccccc2nc2ccccc12 returned Hck Nef HTS 22.7, RanGTP-Imp inh 32.7*, Runt-CBFb FRET 3.4, PERK inhibitor 0.5, Runt-SMMHC FRET 7.2, eIF4E-4G inh -6.9 and YIC counter >50.
`Cc1nnc2sc(-c3ccc(NC(=O)c4cccnc4)cc3)nn12` gave Hck Nef HTS -0.9 and PERK inhibitor 0.1.
`Cc1ccc(/C=C/C(=O)c2ccc(C)cc2)cc1` gave Hck Nef HTS 7.2, RanGTP-Imp inh -2.5, Runt-CBFb FRET -2.8, PERK inhibitor -0.5, Runt-SMMHC FRET 0.9 and eIF4E-4G inh 2.9.
O=C(O)c1ccccc1C(=O)NCCCCCCNC(=O)c1ccccc1C(=O)O was read as RanGTP-Imp inh 3.7.
Screening Cn1c(=O)oc2cc(S(=O)(=O)NCCC(=O)N3CC=C(c4ccccc4)CC3)ccc21 returned Hck Nef HTS 0.6, RanGTP-Imp inh 17.6*, Runt-CBFb FRET -1.4, PERK inhibitor -0.2, Runt-SMMHC FRET -3.1, eIF4E-4G inh 4.3 and YIC counter >50.
For C/C(=C\C(=O)C(F)(F)F)Nc1ccc(C(F)(F)F)cc1 the results were Hck Nef HTS 0.6, RanGTP-Imp inh 20.4*, Runt-CBFb FRET 0.5, PERK inhibitor 1.4, Runt-SMMHC FRET 3.2, eIF4E-4G inh 1.1 and YIC counter >50.
For c1cncc(Nc2c3ccccc3nc3ccccc23)c1 the results were RanGTP-Imp inh 33.9* and YIC counter >50.
CC1CCCN(C(=O)COC(=O)c2ccc3[nH]c4c(c3c2)CCCC4)C1 (stereo not drawn) was read as RanGTP-Imp inh 11.6.
Screening O=C(c1cc2ccccc2oc1=O)N1CCN(CCc2ccccc2)CC1 returned Hck Nef HTS -3.2, RanGTP-Imp inh 33.2*, Runt-CBFb FRET 50.0, PERK inhibitor -1.2, Runt-SMMHC FRET 77.0*, eIF4E-4G inh 3.8 and YIC counter 7.34*.
For COc1ccc(Br)cc1C1N2CC3(C)CN1CC(C)(C2)C3=O (stereo not drawn) the results were Hck Nef HTS 3.2, RanGTP-Imp inh -3.4, Runt-CBFb FRET -1.3, PERK inhibitor 0.9, Runt-SMMHC FRET -2.3 and eIF4E-4G inh -4.8.
Cc1nn(C)c(Oc2ccc(Cl)cc2)c1C(=O)O was read as Hck Nef HTS 1.9, RanGTP-Imp inh 23.2*, Runt-CBFb FRET 0.3, PERK inhibitor 0.8, Runt-SMMHC FRET 4.3 and YIC counter >50.
COc1ccc(C(CNC(=O)c2cc(F)c(F)c(F)c2F)N2CCOCC2)cc1 (stereo not drawn) was read as Hck Nef HTS -3.4, RanGTP-Imp inh 18.9*, Runt-CBFb FRET -0.1, PERK inhibitor -0.5, Runt-SMMHC FRET 0.7, eIF4E-4G inh 3.7 and YIC counter >50.
For CCOC(=O)c1ccc(CNC(=O)CSc2nnc(-c3ccncc3)o2)cc1 the results were Hck Nef HTS -1.9, RanGTP-Imp inh 25.9*, Runt-CBFb FRET 2.0, PERK inhibitor -0.4, Runt-SMMHC FRET -4.9, eIF4E-4G inh 2.1 and YIC counter >50.
For Cc1nc2ccccc2cc1C(=O)NCc1ccccc1 the results were RanGTP-Imp inh 0.5.
Screening CCCCOc1ccc(OCCSc2nc3ccccc3n2CC(=O)O)cc1 returned RanGTP-Imp inh 17.9* and YIC counter >50.
Screening COc1ccc(C(c2nnnn2Cc2cccs2)N2CCN(c3ccccc3F)CC2)cc1OC (stereo not drawn) returned Hck Nef HTS -1.4, RanGTP-Imp inh -9.4, Runt-CBFb FRET -4.7, PERK inhibitor -0.9, Runt-SMMHC FRET -10.0 and eIF4E-4G inh -9.7.
COc1cccc2[nH]c(C(=O)NN)c(N)c12 was read as Hck Nef HTS 5.4, RanGTP-Imp inh 7.7, Runt-CBFb FRET 6.3, PERK inhibitor -0.2, Runt-SMMHC FRET 1.9 and eIF4E-4G inh 5.1.
`CCOCCCNC(=S)N1CCCN(c2nc3cc(C)cc(C)c3cc2C#N)CC1` gave Hck Nef HTS 21.3, RanGTP-Imp inh 0.8, Runt-CBFb FRET 10.1, PERK inhibitor -0.5, Runt-SMMHC FRET 29.9 and eIF4E-4G inh -0.3.
CC1C=CCC2C(=O)N(c3ccccc3OC(=O)c3cccs3)C(=O)C12 (stereo not drawn) was read as Hck Nef HTS 18.0, RanGTP-Imp inh 21.5*, Runt-CBFb FRET -0.5, PERK inhibitor 0.1, Runt-SMMHC FRET -1.2, eIF4E-4G inh 3.4 and YIC counter >50.
